PubChem BioAssay AID624205 (Southern Research Specialized Biocontainment Screening …, 2012)
Where “and” joins values, the source holds several entries; their conditions need not be identical. Equal entries are not always repeated. Results filed as inconclusive are left out. Calls of active or inactive are those of the source.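 Rule for the calls: active = viability under 80% at one or more tested concentrations, counted as toxic; inconclusive = replicate runs disagree on the viability criterion; inactive = viability at or above 80% at every dose.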

tested on: not listed separately; assay: Vero E6 cell cytotoxicity, dose response, cytotoxicity control for PfM18AAP inhibitor project, set 3 (AID 624205); conditions: Vero E6 viability, CellTiter-Glo luminescence, 72 h; at 50 µM (top of the series)
Outline: (§1)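 assay system = Vero E6 cells, viability assay | input = 3000 cells per well | doses = compound dose series in 2-fold dilution steps | technique = CellTiter-Glo luminescence for viable cell content | timing = 72 h compound exposure at 37 °C with 5% CO2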

SMILES | viability
Oc1cccc(CCNc2ccnc3ccccc23)c1O | 93.2% (inactive)
COc1ccc(CCN(C)c2ncnc3ccccc23)cc1OC | 85.7% (inactive)
CN(CCCc1ccc(O)c(O)c1)c1ccnc2ccccc12 | 88.4% (inactive)
Cc1cc(N(C)CCc2ccc(O)c(O)c2)c2ccccc2n1 | 89.8% (inactive)
COc1ccc(CCN(C)c2cc(C)nc3ccccc23)cc1OC | 80.7% (inactive)
Cc1cccc2c(NCCc3ccc(O)c(O)c3)ccnc12 | 95.1% (inactive)
CN(CCc1ccc(O)c(O)c1)c1ncnc2ccccc12 | 95.4% (inactive)
CC(Cc1ccc(O)c(O)c1)Nc1ccnc2ccccc12 (stereo not given) | 83.9% (inactive)
COc1ccc(CCNC(=O)c2cc(C)ccc2N)cc1OC | 95.6% (inactive)
CN(CCc1ccc(O)c(O)c1)c1ccnc2c(F)cccc12 | 86% (inactive)
Oc1ccc(CCCNc2c3c(nc4ccccc24)CCCC3)cc1O | 92.3% (inactive)

tested on: Vero E6 viability, CellTiter-Glo luminescence, 72 h; assay: as above; conditions: not given
Outline: as §1

SMILES | CC50
CCOc1ccc2nccc(N(C)CCc3ccc(OC)c(OC)c3)c2c1 | 41 µM
CN(CCCc1ccc(O)c(O)c1)c1c2ccccc2nc2ccccc12 | 21.9 µM
CCN(CCc1ccc(O)c(O)c1)c1c2ccccc2nc2ccccc12 | 34.6 µM
COc1cc(Br)c(CCNc2c3c(nc4ccccc24)CCCC3)cc1OC | 20.1 µM
COc1ccc(C2CCN(c3ccnc4ccccc34)CC2)cc1OC | 23.7 µM
COc1cc(Br)c(CCNc2ccnc3ccccc23)cc1OC | 15.9 µM
CCN(CC)Cc1cc(Nc2ccnc3cc(Cl)ccc23)ccc1O | 40.1 µM
COc1ccc(CCNc2ccnc3cc(Cl)ccc23)cc1OC | 41.6 µM
COc1ccc(CCN(C)c2c3ccccc3nc3ccccc23)cc1OC | 12.9 µM and 9.77 µM
Nc1c2ccccc2nc2ccccc12 | 10.3 µM
CCN(CCc1ccc(OC)c(OC)c1)c1c2ccccc2nc2ccccc12 | 15.4 µM
COc1cc(Br)c(CCNc2c3ccccc3nc3ccccc23)cc1OC | 5.03 µM
COc1ccc(CCCN(C)c2c3ccccc3nc3ccccc23)cc1OC | 9.23 µM
CC(C)(CNc1ccnc2ccccc12)c1ccc(O)c(O)c1 | 15 µM
